From ChEMBL document CHEMBL1138286, “Synthesis and biological evaluation of N-(aryl)-2-thiophen-2-ylacetamides series as a new class of antitubercular agents” (2007) come the findings set out here.

≈ marks a conversion by molar mass, not a printed value. Calls of active or inactive are those of the source. The calls are words filed in the database; no cut-off is given here.

Common to all, as to assay type: functional
Test [1] concerns Mycobacterium tuberculosis. The experiment in a line: Antibacterial activity against Mycobacterium tuberculosis ATTC 27294 after 5 days by MABA assay. The note with it: for MIC: 120 h. In short, it runs like this: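 Microplate Alamar blue assay in Middlebrook 7H9 broth. Compounds serially diluted on the plate to final concentrations of […]. Plates sealed and incubated at 37 °C for 5 days. A 1:1 mix of Alamar blue and 10% Tween 80 was then added and plates incubated 24 h. Blue scored as no growth, pink as growth. MIC is the lowest concentration preventing the blue-to-pink change.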
A general note: Resazurin is reduced to fluorescent resorufin, in cell work by metabolically active cells.

Test [2] relates to J774. The experiment in a line: Cytotoxicity against murine J774 cells assessed as cell viability at 10 ug/mL after 18 hrs by MTT assay. The note with it: Mus musculus, J774, 18 h; read-out: Activity. In short, it runs like this:
(§1)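 J774 macrophages plated at 2.5 × 10⁶ cells/mL and held 1 h at 37 °C under 5% CO₂. Non-adherent cells were washed off with RPMI 1640. Adherent cells were exposed in triplicate to compound at 0.1, 1.0, 10.0 or 100 µg/mL, with medium alone as live control and 3% Tween 20 as dead control. After 18 h, MTT was added for 4 h, formazan was dissolved in DMSO, and A540 was read.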
(Tetrazolium dyes change colour on reduction, which living cells bring about.)

For test [3], the system named is J774. The test is described as follows: Cytotoxicity against murine J774 cells assessed as cell viability at 1 ug/mL after 18 hrs by MTT assay. The note with it: Mus musculus, J774, 18 h; read-out: Activity. In short, it runs like this: as §1
For test [4], the system named is J774. The test is described as follows: Cytotoxicity against murine J774 cells assessed as cell viability at 100 ug/mL after 18 hrs by MTT assay. The conditions noted are these: Mus musculus, J774, 18 h; read-out: Activity. An outline of the steps: as §1
Test [5] has as its system J774. The test is described as follows: Cytotoxicity against murine J774 cells assessed as cell viability at 0.1 ug/mL after 18 hrs by MTT assay. The conditions noted are these: Mus musculus, J774, 18 h; read-out: Activity. In short, it runs like this: as §1

Usually MIC stands for the lowest concentration that inhibits growth of the organism. Low values mean a more susceptible organism, high ones a less susceptible organism. Consider `NNC(=O)c1ccncc1` [ISONIAZID], for which it took 0.2 µg/mL (≈ 1.46 µM) to inhibit growth in test [1] (MIC). Regarding `Cc1cccc(C)c1NC(=O)Cc1cccs1`, the result in test [1] was inactive.

The compound `O=C(Cc1cccs1)Nc1ccc(Cl)cc1` returned an MIC in test [1] of 100 µg/mL (≈ 397 µM). Compound `CO[C@H]1/C=C/O[C@@]2(C)Oc3c(C)c(O)c4c(O)c(c(/C=N/N5CCN(C)CC5)c(O)c4c3C2=O)NC(=O)/C(C)=C\C=C\[C@H](C)[C@H](O)[C@@H](C)[C@@H](O)[C@@H](C)[C@H](OC(C)=O)[C@@H]1C` [RIFAMPIN] registered an MIC in test [1] of 1 µg/mL (≈ 1.22 µM).

In turn, `O=C(Cc1cccs1)Nc1ccc(F)cc1` showed an MIC in test [1] of 100 µg/mL (≈ 425 µM). As to `COc1ccc(OC)c(NC(=O)Cc2cccs2)c1`, the result in test [1] was inactive. On the same count and under the same terms, next, `O=C(Cc1cccs1)Nc1c(Cl)cccc1Cl`: “inactive”. In the case of `O=C(Cc1cccs1)Nc1ccc([N+](=O)[O-])cc1`, the viability at 10 µg/mL in the test with J774 [2] came to 100%. In addition, the minimum inhibitory concentration (MIC) in test [1] worked out at 50 µg/mL (≈ 191 µM). Moreover, in the test on J774 [3], the viability at 1 µg/mL worked out at 100%. For the same compound, the viability at 100 µg/mL in the test on J774 [4] worked out at 85%. For the same compound, the viability at 0.1 µg/mL with J774 [5] was found to be 100%. For `COc1ccc(NC(=O)Cc2cccs2)cc1`, the result in test [1] was inactive. For the compound `O=C(Cc1cccs1)Nc1ccc(F)cc1Cl`, the result in test [1] was inactive. `O=C(Cc1cccs1)Nc1ccc(Br)cc1`: the result in test [1] was inactive.

As to `O=C(Cc1cccs1)Nc1cccc(Cl)c1`, the viability at 10 µg/mL in the test on J774 [2] came to 100%. The MIC in test [1] came to 50 µg/mL (≈ 199 µM). In the test with J774 [3], the viability at 1 µg/mL worked out at 100%. Further, in the test on J774 [4], the viability at 100 µg/mL was 100%. In addition, in the test with J774 [5], the viability at 0.1 µg/mL worked out at 100%.

On to `O=C(Cc1cccs1)Nc1ccccc1`, for which the viability at 10 µg/mL in the test on J774 [2] was 100%. It took 25 µg/mL (≈ 115 µM) to inhibit growth in test [1] (MIC). Also, the viability at 1 µg/mL with J774 [3] was 100%. Moreover, the viability at 100 µg/mL with J774 [4] amounted to 100%. Also, the viability at 0.1 µg/mL with J774 [5] was determined as 100%. `COc1cccc(NC(=O)Cc2cccs2)c1`: the viability at 10 µg/mL in the test on J774 [2] worked out at 100%. The minimal inhibitory concentration (MIC) in test [1] is 50 µg/mL (≈ 202 µM). Also, in the test with J774 [3], the viability at 1 µg/mL stood at 100%. Moreover, the viability at 100 µg/mL in the test on J774 [4] worked out at 100%. For the same compound, in the test with J774 [5], the viability at 0.1 µg/mL was determined as 100%. Turning to `O=C(Cc1cccs1)Nc1ccccc1[N+](=O)[O-]`, the result in test [1] was inactive. Consider `O=C(Cc1cccs1)Nc1ccc(Cl)cc1F`, for which the minimum inhibitory concentration (MIC) in test [1] amounted to 100 µg/mL (≈ 371 µM).

As to `O=C(Cc1cccs1)Nc1ccccc1C(F)(F)F`, in test [1], the result was inactive.

For the compound `O=C(Cc1cccs1)Nc1cccc(C(F)(F)F)c1`, in test [1], the result was inactive.

Turning to `O=C(Cc1cccs1)Nc1ccc2c(c1)OCO2`, in test [1], the outcome was inactive. Turning to `COc1ccccc1NC(=O)Cc1cccs1`, the result in test [1] was inactive. `Cc1ccccc1NC(=O)Cc1cccs1` gave an MIC in test [1] of 100 µg/mL (≈ 432 µM). On to `O=C(Cc1cccs1)Nc1cccc([N+](=O)[O-])c1`, for which the outcome in test [1] was inactive.
